Data published in ChEMBL document CHEMBL4396879, “Conjugation of Short Peptides to Dibenzodiazepinone-Type Muscarinic Acetylcholine Receptor Ligands Determines M2R Selectivity” (J Med Chem, 2019).

What was measured:
[1] = Stability of the compound in human plasma used as 1:2 ratio of plasma to pH 7.4 PBS assessed as intact compound at 100 uM incubated for 24 hr […]; type: ADME, cell-free; conditions: plasma diluted with PBS (1:2), read-out: Stability
[2] = molecular target: Muscarinic acetylcholine receptors; M1 & M2 (Homo sapiens) (UniProt P11229+P08172); experiment: Selectivity ratio of Ki for human muscarinic M1 receptor expressed in CHO-K9 cells to Ki for human muscarinic M2 receptor expressed in CHO-K9 cells; type: cell-based
How it was run: (§1)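 Ratio of mean Ki values. Each Ki came from an individual [3H]NMS competition experiment at the given CHO-hMxR subtype, converting IC50 to Ki by Cheng-Prusoff before averaging.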

[3] = molecular target: T1, Muscarinic acetylcholine receptor M2 (Homo sapiens) (UniProt P08172); experiment: Competitive displacement of [3H]-NMS from human muscarinic M2 receptor expressed in CHO-K9 cells using 2 nM [3H]-NMS after 3 hrs by microbeta2 scintillation counting method relative to control; type: cell-based
T1 sequence (whole entry): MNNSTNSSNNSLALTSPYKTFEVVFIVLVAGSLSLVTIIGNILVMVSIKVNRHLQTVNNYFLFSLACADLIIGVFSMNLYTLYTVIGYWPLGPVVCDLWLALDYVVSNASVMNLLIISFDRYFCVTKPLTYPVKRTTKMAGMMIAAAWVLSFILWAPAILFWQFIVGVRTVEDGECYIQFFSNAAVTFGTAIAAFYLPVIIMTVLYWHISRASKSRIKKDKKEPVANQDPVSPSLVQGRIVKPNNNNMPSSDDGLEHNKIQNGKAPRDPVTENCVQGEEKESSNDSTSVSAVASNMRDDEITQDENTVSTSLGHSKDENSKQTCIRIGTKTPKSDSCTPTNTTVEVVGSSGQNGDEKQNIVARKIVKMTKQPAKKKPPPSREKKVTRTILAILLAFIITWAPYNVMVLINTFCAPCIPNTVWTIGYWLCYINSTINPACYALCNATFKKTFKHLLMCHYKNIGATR
How it was run: (§2)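 Intact CHO-hM2R cells incubated at 22 °C with a high [3H]NMS concentration (2 nM). […] Curves were fitted by four-parameter logistic fits. Mean ± SEM from ≥4 experiments in triplicate.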

[4] = molecular target: T2, Muscarinic acetylcholine receptor M4 (Homo sapiens, UniProt P08173); experiment: Displacement of [3H]-NMS from human muscarinic M4 receptor expressed in CHO-K9 cells after 3 hrs by microbeta2 scintillation counting method; type: cell-based
T2 sequence (P08173 whole entry): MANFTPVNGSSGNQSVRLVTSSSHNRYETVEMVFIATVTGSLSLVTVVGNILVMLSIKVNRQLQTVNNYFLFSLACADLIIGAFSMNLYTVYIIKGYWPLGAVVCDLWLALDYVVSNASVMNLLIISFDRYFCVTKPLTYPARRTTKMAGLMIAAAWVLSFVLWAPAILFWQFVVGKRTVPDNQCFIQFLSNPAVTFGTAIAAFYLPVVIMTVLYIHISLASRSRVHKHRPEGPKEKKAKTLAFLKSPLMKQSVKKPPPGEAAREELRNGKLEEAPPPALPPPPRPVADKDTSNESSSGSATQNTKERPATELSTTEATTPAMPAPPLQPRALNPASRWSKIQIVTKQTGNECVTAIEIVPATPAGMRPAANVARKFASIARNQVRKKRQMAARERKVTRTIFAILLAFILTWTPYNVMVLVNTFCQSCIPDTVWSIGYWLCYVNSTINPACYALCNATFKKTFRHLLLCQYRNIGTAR
How it was run: (§3)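 [3H]NMS competition binding on intact CHO-hMxR cells in L15 medium with 1% BSA, 3 h at 22 ± 1 °C with gentle shaking. [3H]NMS was 0.2 nM (M1, M2, M3), 0.1 nM (M4) or 0.3 nM (M5). […] Cells were lysed in urea/acetic acid/Triton and counted by liquid scintillation. Ki from Cheng-Prusoff. Triplicates, ≥3 experiments.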

[5] = Stability of the compound in human plasma used as 1:2 ratio of plasma to pH 7.4 PBS assessed as intact compound at 100 uM incubated for 48 hr by LC-MS analysis; type: ADME, cell-free; conditions: plasma diluted with PBS (1:2), read-out: Stability
How it was run: (§4)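 Compound added at 100 μM (from 5 mM stock in acetonitrile/0.04% TFA 3:7) to heparinized human plasma/PBS pH 7.4 (1:2 v/v) with 10 μM 1-methyl-D-tryptophan as internal standard. Incubated shaking at 37 °C in triplicate. Aliquots were EtOH/acetonitrile-precipitated and analysed by RP-HPLC at 220 nm, with recovery correction against four-point calibrations.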

[6] = Stability of the compound in human plasma:PBS of pH 7.4 (1:2) assessed as intact compound at 100 uM incubated for 1 hr by LC-MS analysis; type: ADME, cell-free; conditions: plasma diluted with PBS (1:2), read-out: Stability; how it was run: as §4
[7] = molecular target: T3, Muscarinic acetylcholine receptor M2 (Homo sapiens, UniProt P08172); experiment: Competitive displacement of [3H]-NMS from human muscarinic M2 receptor expressed in CHO-K9 cells using 0.2 nM [3H]-NMS after 3 hrs by microbeta2 scintillation counting method; type: cell-based
T3 sequence (P08172 whole entry): T1 sequence (whole entry)
How it was run: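 Intact CHO-hM2R cells (90-100% confluent) incubated 3 h at 22 ± 1 °C in L15 medium with 1% BSA and 0.2 nM [3H]NMS. […] Cells were lysed in urea/acetic acid/Triton-X-100 and radioactivity was counted. Ki via Cheng-Prusoff.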

[8] = Stability of the compound in human plasma used as 1:2 ratio of plasma to pH 7.4 PBS assessed as intact compound at 100 uM incubated for 6 hr […]; type: ADME, cell-free; conditions: plasma diluted with PBS (1:2), read-out: Stability
[9] = molecular target: T3, Muscarinic acetylcholine receptor M2; experiment: Competitive displacement of [3H]-NMS from human muscarinic M2 receptor expressed in CHO-K9 cells using 2 nM [3H]-NMS after 3 hrs by microbeta2 scintillation counting method; type: cell-based; how it was run: as §2
[10] = molecular target: Muscarinic acetylcholine receptor M2 and M4 (Homo sapiens) (UniProt P08173+P08172); experiment: Selectivity ratio of Ki for human muscarinic M4 receptor expressed in CHO-K9 cells to Ki for human muscarinic M2 receptor expressed in CHO-K9 cells; type: cell-based; how it was run: as §1
[11] = molecular target: T4, Muscarinic acetylcholine receptor M1 (Homo sapiens, UniProt P11229); experiment: Displacement of [3H]-NMS from human muscarinic M1 receptor expressed in CHO-K9 cells after 3 hrs by microbeta2 scintillation counting method; type: cell-based; how it was run: as §3
T4 sequence (P11229 whole entry): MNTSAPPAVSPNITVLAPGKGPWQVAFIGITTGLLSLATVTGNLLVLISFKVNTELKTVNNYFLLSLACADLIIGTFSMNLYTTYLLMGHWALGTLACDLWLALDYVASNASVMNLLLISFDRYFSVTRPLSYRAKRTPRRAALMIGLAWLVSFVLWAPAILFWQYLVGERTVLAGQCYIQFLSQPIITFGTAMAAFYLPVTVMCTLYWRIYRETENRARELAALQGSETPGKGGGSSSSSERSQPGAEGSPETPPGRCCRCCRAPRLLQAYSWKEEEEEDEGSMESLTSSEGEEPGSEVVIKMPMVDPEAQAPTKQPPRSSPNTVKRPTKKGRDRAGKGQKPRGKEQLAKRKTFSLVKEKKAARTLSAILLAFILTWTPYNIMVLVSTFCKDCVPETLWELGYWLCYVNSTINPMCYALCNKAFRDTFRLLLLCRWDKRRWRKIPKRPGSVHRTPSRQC

Structure (SMILES)	remaining at 24 h, 100 µM [1]	Ratio Ki [2]	Activity [3]	Ki [4]	remaining at 48 h, 100 µM [5]	remaining at 1 h, 100 µM [6]	IC50 [7]	Ki [7]	remaining at 6 h, 100 µM [8]	IC50 [9]	Ki [9]	Ratio Ki [10]	Ki [11]
CC(=O)N[C@@H](CCCCN)C(=O)N[C@@H](CCCNC(=N)N)C(=O)NCCCCC1CCN(CC(=O)N2c3ccccc3NC(=O)c3ccccc32)CC1	> 99%	49	> 95%	61.7 nM	> 99%	99%	3.31 nM	1.07 nM	> 99%	41.7 nM	2.04 nM	60	41.7 nM
CC(=O)N[C@@H](CCCCN)C(=O)N[C@@H](C)C(=O)N[C@@H](CCCNC(=N)N)C(=O)NCCN1CCN(CCCCC2CCN(CC(=O)N3c4ccccc4NC(=O)c4ccccc43)CC2)CC1	> 99%	45	> 95%	2.09 nM	> 99%	> 99%	0.191 nM	0.0631 nM	> 99%	1.78 nM	0.0794 nM	40	2.29 nM
